The text below walks through data of ChEMBL document CHEMBL2016491, “Synthesis and structure-activity relationships of (aryloxy)quinazoline ureas as novel, potent, and selective vascular endothelial growth factor receptor-2 inhibitors” (J Med Chem, 2012).

Molecules are shown by their SMILES.

By inhibition is commonly meant how much of the control response was suppressed. Read a low inhibition as a response near the control. What is called IC50 is the midpoint of a concentration-inhibition curve.

Series [1] has as its system MCF7. Nature of the series: Antiproliferative activity against human MCF7 cells at 10 uM after 72 hrs by MTS assay. Type of series: functional. The following applies: MCF7, 72 h.
Series [2] deals with HT-29. Nature of the series: Antiproliferative activity against human HT-29 cells at 10 uM after 72 hrs by MTS assay. The following applies: HT-29, 72 h. Type of series: functional. In short, it runs like this:
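Single-concentration test at 10 μM, with compound in <0.1% DMSO. Cells were plated at 3000/well in triplicate, given a 24 h pre-incubation, then treated for 72 h at 37 °C, 5% CO2. Growth inhibition (%) was read by MTS. HT29 was grown in DMEM + Glutamax-I with 10% FBS. Mean of at least three independent experiments.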
Background: Tetrazolium assays rely on reduction of a dye to a coloured formazan, in cell work by metabolically active cells.

In series [3] the test system is PC-3. Nature of the series: Antiproliferative activity against human PC3 cells at 10 uM after 72 hrs by MTS assay. Type of series: functional. To be noted: PC-3, 72 h.
A short description of series [4]: Solubility of the compound. Type of series: physicochemical.
Series [5] addresses Epidermal growth factor receptor (Homo sapiens, UniProt P00533). Nature of the series: Inhibition of human EGFR expressed in human A431 cells using poly(Glu4/Tyr) and [gamma32P]ATP as substrate after 1 hr by scintillation counting. More on the design: species or system A-431.
Series [6] addresses Vascular endothelial growth factor receptor 2 (Homo sapiens, UniProt P35968). Nature of the series: Inhibition of recombinant human VEGFR-2 using poly(Glu4/Tyr) and [gamma32P]ATP as substrate after 1 hr by scintillation counting.
In series [7] the test system is HT-29. Nature of the series: Antiproliferative activity against human HT-29 cells after 72 hrs by MTS assay. The following applies: HT-29, 72 h.
The test system of series [8] is MCF7. Nature of the series: Antiproliferative activity against human MCF7 cells after 72 hrs by MTS assay. The following applies: MCF7, 72 h.

Sequence of Vascular endothelial growth factor receptor 2 (P35968 whole entry): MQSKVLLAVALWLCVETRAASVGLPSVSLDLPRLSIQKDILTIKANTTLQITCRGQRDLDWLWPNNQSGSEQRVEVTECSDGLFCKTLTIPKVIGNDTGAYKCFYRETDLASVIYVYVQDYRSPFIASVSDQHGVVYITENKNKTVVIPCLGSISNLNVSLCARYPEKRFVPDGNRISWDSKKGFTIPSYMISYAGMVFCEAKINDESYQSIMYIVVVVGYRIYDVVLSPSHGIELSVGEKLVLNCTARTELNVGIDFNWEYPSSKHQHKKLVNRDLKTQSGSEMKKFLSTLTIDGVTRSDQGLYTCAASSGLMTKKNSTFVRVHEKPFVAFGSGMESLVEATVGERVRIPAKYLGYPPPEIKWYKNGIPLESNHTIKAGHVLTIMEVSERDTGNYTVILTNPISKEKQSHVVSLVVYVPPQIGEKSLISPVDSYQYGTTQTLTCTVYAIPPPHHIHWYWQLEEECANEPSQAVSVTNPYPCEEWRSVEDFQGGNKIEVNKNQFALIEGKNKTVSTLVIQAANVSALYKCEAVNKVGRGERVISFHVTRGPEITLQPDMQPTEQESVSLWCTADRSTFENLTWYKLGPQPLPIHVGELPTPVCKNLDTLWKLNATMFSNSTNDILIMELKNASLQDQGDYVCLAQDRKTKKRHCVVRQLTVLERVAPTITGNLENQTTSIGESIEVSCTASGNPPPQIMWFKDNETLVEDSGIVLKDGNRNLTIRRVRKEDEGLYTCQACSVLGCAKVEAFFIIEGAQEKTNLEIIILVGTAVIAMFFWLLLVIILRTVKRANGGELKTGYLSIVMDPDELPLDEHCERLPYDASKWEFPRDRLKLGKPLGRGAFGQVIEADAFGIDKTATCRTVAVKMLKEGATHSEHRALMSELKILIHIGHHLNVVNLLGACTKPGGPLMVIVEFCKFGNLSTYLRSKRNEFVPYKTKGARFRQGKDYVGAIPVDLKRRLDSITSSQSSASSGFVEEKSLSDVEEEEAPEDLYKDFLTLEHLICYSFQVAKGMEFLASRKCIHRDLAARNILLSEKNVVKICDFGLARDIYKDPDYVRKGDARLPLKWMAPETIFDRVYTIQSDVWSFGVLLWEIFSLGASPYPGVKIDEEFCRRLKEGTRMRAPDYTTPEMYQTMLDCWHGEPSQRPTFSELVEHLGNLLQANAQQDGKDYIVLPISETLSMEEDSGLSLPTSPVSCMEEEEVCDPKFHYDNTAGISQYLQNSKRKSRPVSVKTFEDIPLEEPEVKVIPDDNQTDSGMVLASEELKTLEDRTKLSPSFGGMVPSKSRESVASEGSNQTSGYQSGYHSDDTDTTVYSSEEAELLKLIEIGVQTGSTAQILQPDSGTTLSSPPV
Sequence of Epidermal growth factor receptor (P00533 whole entry): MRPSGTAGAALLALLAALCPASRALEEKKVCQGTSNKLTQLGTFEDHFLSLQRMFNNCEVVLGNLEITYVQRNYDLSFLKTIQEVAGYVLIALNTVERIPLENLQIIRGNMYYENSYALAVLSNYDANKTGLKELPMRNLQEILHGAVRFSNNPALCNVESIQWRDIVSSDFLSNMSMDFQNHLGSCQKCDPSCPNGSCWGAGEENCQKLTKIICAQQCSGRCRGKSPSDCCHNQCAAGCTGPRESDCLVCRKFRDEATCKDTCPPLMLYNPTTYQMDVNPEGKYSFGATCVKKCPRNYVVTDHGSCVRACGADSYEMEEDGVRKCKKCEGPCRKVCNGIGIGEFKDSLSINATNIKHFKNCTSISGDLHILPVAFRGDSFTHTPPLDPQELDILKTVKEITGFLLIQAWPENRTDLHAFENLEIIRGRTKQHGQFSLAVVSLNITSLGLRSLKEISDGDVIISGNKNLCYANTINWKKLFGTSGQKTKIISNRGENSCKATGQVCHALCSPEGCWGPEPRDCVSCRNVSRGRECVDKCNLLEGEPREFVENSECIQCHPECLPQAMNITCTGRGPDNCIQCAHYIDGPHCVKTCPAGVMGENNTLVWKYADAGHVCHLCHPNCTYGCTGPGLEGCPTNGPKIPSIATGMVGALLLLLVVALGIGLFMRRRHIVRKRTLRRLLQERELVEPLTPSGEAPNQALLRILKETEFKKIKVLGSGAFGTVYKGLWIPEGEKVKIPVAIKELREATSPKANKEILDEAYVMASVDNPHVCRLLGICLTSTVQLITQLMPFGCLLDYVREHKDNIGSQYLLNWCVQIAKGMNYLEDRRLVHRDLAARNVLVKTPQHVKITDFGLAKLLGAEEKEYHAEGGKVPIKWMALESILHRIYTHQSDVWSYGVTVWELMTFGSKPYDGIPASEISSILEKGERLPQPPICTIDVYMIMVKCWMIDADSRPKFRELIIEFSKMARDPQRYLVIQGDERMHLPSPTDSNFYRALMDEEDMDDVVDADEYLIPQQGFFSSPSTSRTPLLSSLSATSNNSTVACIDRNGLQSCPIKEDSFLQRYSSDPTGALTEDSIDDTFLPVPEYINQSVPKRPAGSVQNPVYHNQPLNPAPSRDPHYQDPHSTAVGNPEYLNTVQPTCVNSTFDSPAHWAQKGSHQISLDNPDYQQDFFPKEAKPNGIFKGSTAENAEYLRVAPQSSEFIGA

Consider `COc1cc2ncnc(Nc3ccc(Br)cc3F)c2cc1OC`, for which the inhibition at 10 µM in series [1] came out at 31%; in series [2], 0%; in series [3], 1%.
With `COc1cc2ncnc(Oc3ccc(NC(=O)Nc4ccc(F)c(Cl)c4)c(C)c3)c2cc1OC`, the solubility result in series [4] was “Insoluble”. Also, the IC50 in series [5] is more than 10 µM.
`COc1cc2ncnc(Nc3ccc(Br)cc3)c2cc1OC`: the IC50 is 3.6 µM in series [5] and 0.8 µM in series [6]. Besides, the inhibition at 10 µM in series [1] amounted to 42%; in series [2] it was 2%; in series [3] it was 37%.
Take `CCOC(=O)Nc1ccc(Nc2ncnc3cc(OC)c(OC)cc23)cc1`: the inhibition at 10 µM came out at 6% in series [1], 16% in series [2] and 12% in series [3].
On to `CCCCOc1cc2c(Nc3ccc(NC(=O)OC)c(Cl)c3)ncnc2cc1OCCN(CC)CC`, for which the IC50 in series [7] was 2.55 µM; in series [5], more than 10 µM; in series [6], 7.4 µM. In addition, the inhibition at 10 µM in series [1] was 33%; in series [3], 11%.
Regarding `COc1cc2ncnc(Oc3ccc(NC(=O)Nc4cccc(Br)c4)c(C)c3)c2cc1OC`, in series [4], the solubility entry was “Insoluble”. In addition, the figures for the IC50 in series [5] and in series [6] were more than 10 µM and 0.004 µM, respectively. Also, the inhibition at 10 µM in series [1] amounted to 30%; in series [2] it was 36%; in series [3] it was 25%.
Take `COc1ccc(NC(=O)Nc2cccc(Oc3ncnc4cc(OC)c(OC)cc34)c2)cc1`: the solubility entry in series [4] is “Insoluble”.
As for `CCN(CC)CCOc1cc2c(Nc3ccc(Br)cc3F)ncnc2cc1OC`, the IC50 in series [5] was determined as 9.1 µM; in series [6] it was 7.45 µM. Moreover, the inhibition at 10 µM amounted to 0% in series [1], 35% in series [2] and 0% in series [3].
Regarding `CCCCOC(=O)Nc1ccc(Nc2ncnc3cc(OC)c(OC)cc23)cc1C`, the results for the inhibition at 10 µM in series [1], in series [2] and in series [3] were 33%, 13% and 4%, respectively.
Consider `CCN(CC)CCOc1cc2ncnc(Nc3ccc(NC(=O)OC)c(C)c3)c2cc1OC`, for which the IC50 in series [5] is more than 10 µM; in series [6], 6.95 µM. Moreover, the figures for the inhibition at 10 µM in series [1], in series [2] and in series [3] were 0%, 1% and 0%, respectively.
As for `COc1cc2ncnc(Oc3ccc(F)c(Cl)c3)c2cc1OC`, the solubility entry in series [4] was “Insoluble”. Moreover, the inhibition at 10 µM was 0% in series [1], 0% in series [2] and 5% in series [3]. Besides, the IC50 in series [6] amounted to 9.8 µM.
As for `CCN(CC)CCOc1cc2ncnc(Nc3ccc(Br)cc3F)c2cc1OC`, the IC50 in series [7] is 7.5 µM; in series [5], more than 10 µM; in series [6], 1 µM. Further, the inhibition at 10 µM was 10% in series [1] and 16% in series [3].
For the compound `COc1cc2ncnc(Oc3ccc(NC(=O)Nc4ccccc4)cc3)c2cc1OC`, the solubility result in series [4] is given as “Insoluble”. Moreover, the inhibition at 10 µM in series [1] is 12%; in series [2] it was 10%; in series [3] it was 23%.
As to `COc1ccc(NC(=O)Nc2ccc(Oc3ncnc4cc(OC)c(OC)cc34)cc2)cc1`, the solubility result in series [4] is listed as “Insoluble”. Moreover, the inhibition at 10 µM in series [1] was found to be 0%; in series [2], 9%; in series [3] it was 12%.
As to `COc1cc2ncnc(Oc3cccc(NC(=O)Nc4ccccc4)c3)c2cc1OC`, the solubility entry in series [4] is recorded as “Insoluble”.
The same measure, in the same setting: the entry for `COc1cc2ncnc(Oc3ccc(NC(=O)Nc4ccc5ccccc5c4)cc3)c2cc1OC` is “Insoluble”.
Take `COC(=O)Nc1ccc(Nc2ncnc3cc(OC)c(OC)cc23)cc1`: the inhibition at 10 µM was determined as 27% in series [1], 10% in series [2] and 2% in series [3].
In the case of `CCCCOc1cc2c(Nc3ccc(NC(=O)OC)c(C)c3)ncnc2cc1OCCN(CC)CC`, the IC50 is 6.15 µM in series [7], more than 10 µM in series [5] and 9.4 µM in series [6]. The inhibition at 10 µM in series [1] and in series [3] was 0% in each case.
On to `COc1cc2ncnc(Oc3ccc(NC(=O)Nc4ccc(Br)cc4)cc3)c2cc1OC`, for which, in series [4], the solubility result is “Insoluble”.
Same read-out and setting: then `COc1cc2ncnc(Oc3ccc(NC(=O)NC4CCCCC4)cc3)c2cc1OC`, with “Insoluble”.
Turning to `COC(=O)Nc1ccc(Nc2ncnc3cc(OC)c(OC)cc23)cc1Cl`, the values for the inhibition at 10 µM in series [1], in series [2] and in series [3] were 0%, 22% and 19%, respectively.
On to `CCN(CC)CCOc1cc2ncnc(Nc3ccc(F)c(Cl)c3)c2cc1OC`, for which the IC50 is 5.9 µM in series [7], 9.9 µM in series [5] and 6.9 µM in series [6]. Moreover, the inhibition at 10 µM was 26% in series [1] and 36% in series [3].
Regarding `CCNC(=O)Nc1ccc(Nc2ncnc3cc(OC)c(OC)cc23)cc1`, the IC50 is more than 10 µM in series [5] and 4.65 µM in series [6]. In addition, the figures for the inhibition at 10 µM in series [1], in series [2] and in series [3] were 6%, 0% and 0%, respectively.
In the case of `CCNC(=O)Nc1ccc(Nc2ncnc3cc(OCCN(CC)CC)c(OC)cc23)cc1`, the IC50 in series [5] is more than 10 µM; in series [6], 6.6 µM. For the same compound, the inhibition at 10 µM in series [1], in series [2] and in series [3] was 0% in each case.
With `COc1cc2ncnc(Oc3cccc(NC(C)=O)c3)c2cc1OC`, the solubility result in series [4] is listed as “Insoluble”.
Consider `CCOC(=O)Nc1ccc(Nc2ncnc3cc(OC)c(OCCN(CC)CC)cc23)cc1C`, for which the inhibition at 10 µM in series [1] was 0%; in series [2], 36%; in series [3], 0%.
As to `CCCC(=O)Nc1ccc(Nc2ncnc3cc(OC)c(OC)cc23)cc1C`, the results for the inhibition at 10 µM in series [1], in series [2] and in series [3] were 5%, 0% and 0%, respectively. For the same compound, the IC50 in series [6] was 4 µM.
As for `COc1cccc(NC(=O)Nc2ccc(Nc3ncnc4cc(OC)c(OC)cc34)cc2)c1`, the IC50 in series [5] was more than 10 µM.
Regarding `CCN(CC)CCOc1cc2ncnc(Nc3ccc(NC(=O)OC)c(Cl)c3)c2cc1OC`, the IC50 in series [5] was more than 10 µM; in series [6], 5.2 µM. The inhibition at 10 µM in series [1] amounted to 0%; in series [2], 38%; in series [3], 0%.
On to `CCC(=O)Nc1ccc(Nc2ncnc3cc(OC)c(OC)cc23)cc1`, for which the IC50 in series [5] was more than 10 µM.
On to `CCOC(=O)Nc1ccc(Nc2ncnc3cc(OCCN(CC)CC)c(OC)cc23)cc1C`, for which the figures for the inhibition at 10 µM in series [1], in series [2] and in series [3] were 0%, 11% and 0%, respectively.
Consider `COc1cc2ncnc(Nc3ccccc3)c2cc1OC`, for which the values for the IC50 in series [5] and in series [6] were 4.3 µM and 7 µM, respectively. For the same compound, the inhibition at 10 µM in series [1] is 7%; in series [2] it was 0%; in series [3], 9%.
Take `COc1cccc(NC(=O)Nc2ccc(Oc3ncnc4cc(OC)c(OC)cc34)cc2)c1`: in series [4], the solubility entry is “Insoluble”. In series [5], this compound came in with an IC50 of more than 10 µM.
Consider `COc1cc2ncnc(Oc3ccc(NC(=O)Nc4ccc(F)c(Cl)c4)cc3)c2cc1OC`, for which the solubility entry in series [4] is reported as “Insoluble”.
On to `COc1cc2ncnc(Nc3ccc(NC(=O)OC(C)C)c(C)c3)c2cc1OC`, for which the IC50 in series [5] came out at 5.8 µM.
In the case of `CCCCNC(=O)Nc1ccc(Nc2ncnc3cc(OC)c(OC)cc23)cc1`, the IC50 in series [5] was more than 10 µM; in series [6] it was 5.8 µM. The inhibition at 10 µM in series [1] stood at 26%; in series [2], 16%; in series [3], 14%.
Consider `CCCCNC(=O)Nc1ccc(Oc2ncnc3cc(OC)c(OC)cc23)cc1`, for which, in series [4], the solubility entry is reported as “Insoluble”.
In series [7], `CCCCOc1cc2c(Nc3ccc(NC(=O)OCC)c(C)c3)ncnc2cc1OCCN(CC)CC` gave an IC50 of 5.8 µM. Further, the inhibition at 10 µM in series [1] and in series [3] was 0% throughout.
`CCOC(=O)Nc1ccc(Nc2ncnc3cc(OCCN(CC)CC)c(OC)cc23)cc1Cl`: the IC50 is 5.45 µM in series [7] and 3.35 µM in series [6]. Also, the inhibition at 10 µM in series [1] and in series [3] was 0% throughout.
In the case of `COC(=O)Nc1ccc(Oc2ncnc3cc(OC)c(OC)cc23)cc1`, in series [4], the solubility entry is on record as “Insoluble”.
Still for that read-out and setting: then `COc1cc2ncnc(Oc3ccc(NC(=O)Nc4ccc(F)cc4F)cc3)c2cc1OC`, with “Insoluble”; and `CCOC(=O)Nc1ccc(Oc2ncnc3cc(OC)c(OC)cc23)cc1`, with “Insoluble”.
Regarding `COc1cc2ncnc(Oc3ccc(NC(=O)Nc4ccc5ccccc5c4)c(C)c3)c2cc1OC`, the solubility result in series [4] is listed as “Insoluble”. Moreover, the IC50 in series [5] is more than 10 µM.
`CCCOC(=O)Nc1ccc(Nc2ncnc3cc(OC)c(OC)cc23)cc1C`: the values for the inhibition at 10 µM in series [1], in series [2] and in series [3] were 0%, 18% and 6%, respectively.
Turning to `COc1cc2ncnc(Oc3ccc(NC(=O)Nc4ccc(Br)cc4)c(C)c3)c2cc1OC`, the solubility result in series [4] is “Insoluble”. Moreover, the figures for the IC50 in series [5] and in series [6] were more than 10 µM and 0.04 µM, respectively. The figures for the inhibition at 10 µM in series [1], in series [2] and in series [3] were 3%, 2% and 7%, respectively.
Regarding `CCCCOc1cc2c(Nc3ccc(NC(=O)OCC)c(Cl)c3)ncnc2cc1OCCN(CC)CC`, the half-inhibitory concentration (IC50) was 2.5 µM in series [7], 9.15 µM in series [5] and 7.1 µM in series [8]. Testing at 10 µM in series [3] gave an inhibition of 40%.
